Experimental data published in ChEMBL document CHEMBL1128370, “Novel NMDA antagonists: replacement of the pyridinium ring of 6,11-ethanobenzo[b]quinolizinium cations with heteroisoquinolinium cations” (J Med Chem, 1995).

Experiments:
Glutamate NMDA receptor = assay: Binding affinity against phencyclidine (PCP) site of N-methyl-D-aspartate glutamate receptor from rat brain, using [3H]- TCP as radioligand.
Procedure, shortened: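 Male Sprague-Dawley rat whole-brain membranes, washed by repeated homogenization/centrifugation in 50 mM Tris-HCl pH 7.7, frozen at -70 °C, assayed in 5 mM Tris-HCl at 0.5 mg protein/tube. [3H]TCP about 1 nM final with varying compound concentrations, 25 min at room temperature. Nonspecific binding with 100 μM PCP. Filtration, scintillation counting, Ki calculated. At least three determinations in triplicate.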

[1] = Neuroprotection was determined against NMDA induced cell death in cultured mouse cortical neuron.; assay type: functional
Procedure, shortened: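 Primary cortical neurons from Swiss-Webster mouse embryos at 16 days post conception, trypsinized, plated at 50 000 cells/well, cytosine arabinoside from day 5, used on day 13. Cells were washed and exposed 30 min to 500 µM NMDA with or without varying concentrations of test agent in MEM, then returned to MEM alone. MK-801 10 µM served as positive control.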

SMILES | Ki (Glutamate NMDA receptor) [nM] | IC50 [1] [nM]
Cn1nc[n+]2c1C1c3ccccc3C2CC1(c1ccoc1)c1ccoc1 (configuration not stated) | 14 | 
c1ccc(-n2cc[n+]3c2C2c4ccccc4C3CC2(c2ccoc2)c2ccoc2)cc1 (configuration not stated) | 52 | 
c1ccc2c(c1)C1CC(c3ccoc3)(c3ccoc3)C2c2scc[n+]21 (configuration not stated) | 2.9 | 50
c1ccc2c(c1)C1CC(c3ccoc3)(c3ccoc3)C2c2cccc[n+]21 (configuration not stated) |  | 45
C1=C[N+]2=C(C1c1cccc3ccccc13)C1c3ccccc3C2CC1(c1ccoc1)c1ccoc1 (configuration not stated) | 329 | 
c1ccc(C(c2ccccc2)n2cc[n+]3c2C2c4ccccc4C3CC2(c2ccoc2)c2ccoc2)cc1 (configuration not stated) | 306 | 
CCOC1(OCC)C2c3ccccc3C([n+]3ccn(Cc4ccccc4)c32)C1(C)C (configuration not stated) | 10 | 
CCCCn1cc[n+]2c1C1c3ccccc3C2CC1(c1ccoc1)c1ccoc1 (configuration not stated) | 36 | 
c1ccc2c(c1)C1CC(c3ccoc3)(c3ccoc3)C2c2n(Cc3ccc4ccccc4c3)cc[n+]21 (configuration not stated) | 330 | 
CCOC1(OCC)C2c3ccccc3C([n+]3ccccc32)C1(C)C (configuration not stated) |  | 60
c1ccc(CCCn2cc[n+]3c2C2c4ccccc4C3CC2(c2ccoc2)c2ccoc2)cc1 (configuration not stated) | 68 | 
CCOC1(OCC)C2c3ccccc3C([n+]3ccsc32)C1(C)C (configuration not stated) | 6.1 | 173
CCOC1(OCC)C2c3ccccc3C([n+]3ccn(C)c32)C1(C)C (configuration not stated) | 8.2 | 53
Cn1cc[n+]2c1C1c3ccccc3C2CC1(c1ccoc1)c1ccoc1 (configuration not stated) | 2.9 | 257
CCOC1(OCC)C2c3ccccc3C([n+]3cnn(C)c32)C1(C)C (configuration not stated) | 30 | 
c1ccc(Cn2cc[n+]3c2C2c4ccccc4C3CC2(c2ccoc2)c2ccoc2)cc1 (configuration not stated) | 7.7 | 42
C[C@]12N[C@H](Cc3ccccc31)c1ccccc12 [DIZOCILPINE] |  | 67
